In ChEMBL document CHEMBL2176949 (J Med Chem, 2012):

How the values were obtained:
[1] = target: T1, Neuronal acetylcholine receptor; alpha4/beta2 (Homo sapiens, UniProt P17787+P43681); test: Agonist activity at human alpha4beta2 nAChR low sensitivity form expressed in human SH-EP1 cells assessed as increase in calcium flux by FLIPR relative to 10 uM nicotine; format: functional, cell-based
[2] = target: T2, Neuronal acetylcholine receptor; alpha3/beta4 (Homo sapiens, UniProt P30926+P32297); test: Displacement of [3H]epibatidine from human alpha3beta4 nAChR expressed in human SH-SY5Y cells; format: cell-based
T2 sequence (P30926 whole entry): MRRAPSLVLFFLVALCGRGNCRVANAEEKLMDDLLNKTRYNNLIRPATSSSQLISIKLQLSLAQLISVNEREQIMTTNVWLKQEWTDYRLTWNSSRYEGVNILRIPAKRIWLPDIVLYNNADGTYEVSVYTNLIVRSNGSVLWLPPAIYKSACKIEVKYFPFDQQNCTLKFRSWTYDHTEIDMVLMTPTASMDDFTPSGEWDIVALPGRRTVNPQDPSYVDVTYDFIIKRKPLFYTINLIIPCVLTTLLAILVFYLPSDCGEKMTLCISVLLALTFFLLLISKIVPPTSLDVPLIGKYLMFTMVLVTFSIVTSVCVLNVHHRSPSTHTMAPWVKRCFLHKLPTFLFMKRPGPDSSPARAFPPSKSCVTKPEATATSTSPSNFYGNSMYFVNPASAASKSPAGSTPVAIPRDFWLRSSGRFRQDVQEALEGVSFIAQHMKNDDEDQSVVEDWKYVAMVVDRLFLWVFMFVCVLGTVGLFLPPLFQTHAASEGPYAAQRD
T2 sequence (P32297 whole entry): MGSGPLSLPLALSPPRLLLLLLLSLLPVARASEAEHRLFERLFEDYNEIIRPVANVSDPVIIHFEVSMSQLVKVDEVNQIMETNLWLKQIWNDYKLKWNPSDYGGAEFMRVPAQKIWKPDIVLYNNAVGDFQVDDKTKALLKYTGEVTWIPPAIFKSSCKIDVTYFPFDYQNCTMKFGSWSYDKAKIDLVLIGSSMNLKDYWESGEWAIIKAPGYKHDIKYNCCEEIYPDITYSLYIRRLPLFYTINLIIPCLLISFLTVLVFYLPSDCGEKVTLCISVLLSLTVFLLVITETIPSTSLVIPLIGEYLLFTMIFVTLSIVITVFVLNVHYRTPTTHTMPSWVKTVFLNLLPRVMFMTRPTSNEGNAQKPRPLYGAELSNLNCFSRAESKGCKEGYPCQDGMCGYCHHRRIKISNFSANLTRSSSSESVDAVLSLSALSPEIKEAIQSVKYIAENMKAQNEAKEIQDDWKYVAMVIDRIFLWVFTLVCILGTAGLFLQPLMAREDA
Summary of the method: (§1)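 Binding to membranes from the cell lines: homogenised in PBS pH 7.4, spun at 40000g for 20 min at 4 °C, then incubated 2 h on ice in PBS with competitor (0.001 nM to 100 μM) and radioligand. Filters washed in ice-cold PBS and counted by scintillation. IC50 from nonlinear regression; Ki by Cheng-Prusoff. Minimum of three assays, ± SEM.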

[3] = target: T2, Neuronal acetylcholine receptor; alpha3/beta4; test: Agonist activity at human alpha3beta4 nAChR expressed in human SH-SY5Y cells assessed as increase in calcium flux by FLIPR relative to 10 uM nicotine; format: functional, cell-based
[4] = target: T1, Neuronal acetylcholine receptor; alpha4/beta2; test: Agonist activity at human alpha4beta2 nAChR high sensitivity form expressed in human SH-EP1 cells assessed as increase in calcium flux by FLIPR relative to 10 uM nicotine; format: functional, cell-based
[5] = target: T1, Neuronal acetylcholine receptor; alpha4/beta2; test: Agonist activity at human alpha4beta2 nAChR high sensitivity form expressed in human SH-EP1 cells assessed as increase in calcium flux by FLIPR; format: functional, cell-based
[6] = target: T2, Neuronal acetylcholine receptor; alpha3/beta4; test: Agonist activity at human alpha3beta4 nAChR expressed in human SH-SY5Y cells assessed as increase in calcium flux by FLIPR; format: functional, cell-based
[7] = target: T1, Neuronal acetylcholine receptor; alpha4/beta2; test: Displacement of [3H]nicotine from human alpha4beta2 nAChR expressed in human SH-EP1 cells; format: cell-based; summary of the method: as §1
[8] = target: T1, Neuronal acetylcholine receptor; alpha4/beta2; test: Agonist activity at human alpha4beta2 nAChR low sensitivity form expressed in human SH-EP1 cells assessed as increase in calcium flux by FLIPR; format: functional, cell-based
[9] = target: Neuronal acetylcholine receptor subunit alpha-7 (Homo sapiens, UniProt P36544); test: Displacement of [3H]epibatidine from human alpha7 nAChR expressed in human HEK/RIC3 cells; format: cell-based; summary of the method: as §1
Neuronal acetylcholine receptor subunit alpha-7, sequence (P36544 whole entry): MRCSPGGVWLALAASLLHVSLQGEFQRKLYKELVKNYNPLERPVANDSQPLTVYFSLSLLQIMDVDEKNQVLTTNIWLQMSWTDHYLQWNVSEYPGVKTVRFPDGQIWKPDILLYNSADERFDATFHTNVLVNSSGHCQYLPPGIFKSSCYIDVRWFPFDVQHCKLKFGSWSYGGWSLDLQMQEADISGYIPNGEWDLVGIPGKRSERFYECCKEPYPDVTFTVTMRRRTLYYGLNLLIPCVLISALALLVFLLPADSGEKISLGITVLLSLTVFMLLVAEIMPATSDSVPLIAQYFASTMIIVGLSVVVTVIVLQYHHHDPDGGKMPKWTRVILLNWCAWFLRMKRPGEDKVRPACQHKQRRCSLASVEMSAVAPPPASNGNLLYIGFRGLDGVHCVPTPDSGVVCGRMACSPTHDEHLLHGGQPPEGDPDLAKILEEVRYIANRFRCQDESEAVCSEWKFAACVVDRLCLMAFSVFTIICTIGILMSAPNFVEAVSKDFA

T1 sequence (P17787 whole entry): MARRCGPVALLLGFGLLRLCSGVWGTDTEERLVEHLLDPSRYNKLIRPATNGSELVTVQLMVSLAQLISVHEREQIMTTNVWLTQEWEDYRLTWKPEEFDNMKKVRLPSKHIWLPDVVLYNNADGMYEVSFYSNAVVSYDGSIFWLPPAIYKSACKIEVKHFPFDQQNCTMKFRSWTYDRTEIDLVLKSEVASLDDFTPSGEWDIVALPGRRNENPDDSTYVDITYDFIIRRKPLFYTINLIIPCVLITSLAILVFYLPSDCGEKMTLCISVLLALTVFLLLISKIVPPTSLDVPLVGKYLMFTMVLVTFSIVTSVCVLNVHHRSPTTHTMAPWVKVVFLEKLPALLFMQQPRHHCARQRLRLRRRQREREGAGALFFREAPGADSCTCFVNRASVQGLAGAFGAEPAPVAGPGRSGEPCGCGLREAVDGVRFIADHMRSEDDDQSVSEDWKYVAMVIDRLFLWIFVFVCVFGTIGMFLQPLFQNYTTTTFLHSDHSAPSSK
T1 sequence (P43681 whole entry): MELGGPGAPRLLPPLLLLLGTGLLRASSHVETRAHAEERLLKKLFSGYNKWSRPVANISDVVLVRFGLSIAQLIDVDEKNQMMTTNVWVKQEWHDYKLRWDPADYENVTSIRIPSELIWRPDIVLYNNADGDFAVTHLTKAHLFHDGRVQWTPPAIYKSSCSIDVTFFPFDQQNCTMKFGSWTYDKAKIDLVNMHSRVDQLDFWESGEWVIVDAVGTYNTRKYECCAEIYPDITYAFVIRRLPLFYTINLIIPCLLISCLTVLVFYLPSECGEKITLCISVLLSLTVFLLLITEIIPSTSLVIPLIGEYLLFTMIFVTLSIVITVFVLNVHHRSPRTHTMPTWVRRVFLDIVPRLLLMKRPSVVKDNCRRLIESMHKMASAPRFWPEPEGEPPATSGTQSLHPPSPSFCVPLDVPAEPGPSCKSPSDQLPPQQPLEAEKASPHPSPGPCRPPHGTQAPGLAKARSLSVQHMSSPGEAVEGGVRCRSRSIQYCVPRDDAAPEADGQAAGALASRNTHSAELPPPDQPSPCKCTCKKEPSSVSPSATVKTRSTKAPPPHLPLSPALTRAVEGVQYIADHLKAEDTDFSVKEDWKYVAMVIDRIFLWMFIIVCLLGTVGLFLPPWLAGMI

| SMILES | %max [1] | Ki [2] | %max [3] | %max [4] | EC50 [5] | EC50 [6] | Ki [7] | EC50 [8] | Ki [9] |
| --- | --- | --- | --- | --- | --- | --- | --- | --- | --- |
| COc1cncc(C2=CC3CNCC(C2)C3)c1 (stereo not given) | 100% | 0.0143 µM | 145% | 72% | 0.049 µM | 0.105 µM | 0.0003 µM | 0.053 µM | 0.0046 µM |
| COc1ccc(C2=CC3CNCC(C2)C3)cn1 (stereo not given) |  | 0.328 µM |  |  |  |  | 0.0004 µM |  | 1.85 µM |
| C1=C(c2cnccn2)CC2CNCC1C2 (stereo not given) |  | 0.828 µM |  |  |  |  | 0.0011 µM |  | 0.281 µM |
| CN1CC2C=C(c3cncc(Oc4ccccc4)c3)CC(C2)C1 (stereo not given) | 9.5% | 0.0082 µM | 103% | 42% | 0.183 µM | 0.1 µM | 0.0013 µM | > 10 µM | 0.017 µM |
| C1=C(c2ccncc2)CC2CNCC1C2 (stereo not given) |  | 0.459 µM |  |  |  |  | 0.056 µM |  | > 10 µM |
| CN1CC2C=C(c3cncc(C#N)c3)CC(C2)C1 (stereo not given) |  | 4.5 µM |  |  |  |  | 0.024 µM |  | > 10 µM |
| COc1ccc(C2=CC3CC(C2)CN(C)C3)cn1 (stereo not given) | 20% | > 10 µM | 61% | 91% | 3.46 µM | 1.89 µM | 0.797 µM | > 10 µM | > 10 µM |
| N#Cc1cncc(C2=CC3CNCC(C2)C3)c1 (stereo not given) |  | 0.047 µM |  |  |  |  | 0.0006 µM |  | 0.16 µM |
| C1=C(c2cccnc2)CC2CNCC1C2 (racemic) |  | 0.012 µM |  |  |  |  | 0.0002 µM |  | 0.004 µM |
| c1cncc(N2CC3CNCC(C3)C2)c1 |  | 0.0066 µM |  |  |  |  | 0.0001 µM |  | 0.0016 µM |
| C1=C(c2cncc(-c3ccccc3)c2)CC2CNCC1C2 (stereo not given) | 5.3% | 0.017 µM | 61% | 33% | 0.085 µM | 0.181 µM | 0.0008 µM | > 10 µM | 3.22 µM |
| Clc1ccc(Oc2cncc(C3=CC4CNCC(C3)C4)c2)cc1 (stereo not given) |  | 0.04 µM |  |  |  |  | 0.0019 µM |  | 0.023 µM |
| N#Cc1cncc(C2=C[C@H]3CNC[C@@H](C2)C3)c1 | 88% | 0.015 µM | 136% | 95% | 0.256 µM | 0.355 µM | 0.0003 µM | 4.19 µM | 0.073 µM |
| Fc1cncc(C2=CC3CNCC(C2)C3)c1 (stereo not given) |  | 0.039 µM |  |  |  |  | 0.0003 µM |  | 0.0036 µM |
| CN1CC2C=C(c3cncc(OCc4ccccc4)c3)CC(C2)C1 (stereo not given) |  | 0.711 µM |  |  |  |  | 0.0017 µM |  | 4.54 µM |
| CN1CC2C=C(c3cncc(F)c3)CC(C2)C1 (stereo not given) |  | 1.64 µM |  |  |  |  | 0.013 µM |  | 1.01 µM |
| CN1CC2C=C(c3cncc(Cl)c3)CC(C2)C1 (stereo not given) |  | 1.83 µM |  |  |  |  | 0.0096 µM |  | 8.01 µM |
| CN1CC2C=C(c3ccc(Cl)nc3)CC(C2)C1 (stereo not given) |  | 0.986 µM |  |  |  |  | 0.022 µM |  | 6.53 µM |
| Clc1ccccc1Oc1cncc(C2=CC3CNCC(C2)C3)c1 (stereo not given) |  | 0.026 µM |  |  |  |  | 0.0009 µM |  | 0.039 µM |
| Fc1ccc(C2=CC3CNCC(C2)C3)cn1 (stereo not given) | 136% | 0.028 µM | 140% | 104% | 0.085 µM | 0.099 µM | 0.0004 µM | 0.085 µM | 0.02 µM |
| Clc1cncc(C2=CC3CNCC(C2)C3)c1 (stereo not given) |  | 0.04 µM |  |  |  |  | 0.0004 µM |  | 0.015 µM |
| Fc1cncc(C2=C[C@@H]3CNC[C@H](C2)C3)c1 | 120% | 0.0054 µM | 153% | 112% | 0.034 µM | 0.111 µM | 0.0002 µM | 0.036 µM | 0.0016 µM |
| COc1cc(C2=CC3CNCC(C2)C3)cnc1Cl (stereo not given) |  | 0.007 µM |  |  |  |  | 0.0004 µM |  | 0.111 µM |

| SMILES | %max [1] | Ki [2] | %max [3] | %max [4] | EC50 [5] | EC50 [6] | Ki [7] | EC50 [8] | Ki [9] |
| --- | --- | --- | --- | --- | --- | --- | --- | --- | --- |
| C1=C(c2ccc(-c3ccccc3)nc2)CC2CNCC1C2 (stereo not given) | 18% | 0.507 µM | 17% | 19% | > 10 µM | 10.9 µM | 0.105 µM | 9.66 µM | 0.59 µM |
| C1=C(c2cncnc2)CC2CNCC1C2 (stereo not given) | 145% | 0.058 µM | 147% | 116% | 0.24 µM | 0.198 µM | 0.0002 µM | 0.162 µM | 0.019 µM |
| FC(F)(F)c1cncc(C2=CC3CNCC(C2)C3)c1 (stereo not given) |  | 0.079 µM |  |  |  |  | 0.0007 µM |  | 0.641 µM |
| N#Cc1ccncc1C1=CC2CNCC(C1)C2 (stereo not given) | 27% | 0.103 µM | 130% | 55% | 3.25 µM | 0.166 µM | 0.0028 µM | > 10 µM | 0.33 µM |
| CN1CC2C=C(c3ccc(F)nc3)CC(C2)C1 (stereo not given) | 9.4% | 1.3 µM | 25% | 22% | > 10 µM | > 10 µM | 0.018 µM | > 10 µM | 1.3 µM |
| CN1CC2C=C(c3cnccc3C#N)CC(C2)C1 (stereo not given) |  |  |  |  |  |  | 3.42 µM |  | 4.85 µM |
| Clc1cccc(Oc2cncc(C3=CC4CNCC(C3)C4)c2)c1 (stereo not given) |  | 0.022 µM |  |  |  |  | 0.001 µM |  | 0.013 µM |
| C1=C(c2ccc3nccnc3c2)CC2CNCC1C2 (stereo not given) |  | 5.74 µM |  |  |  |  | 0.085 µM |  | > 10 µM |
| COc1cccc(Oc2cncc(C3=CC4CNCC(C3)C4)c2)c1 (stereo not given) |  | 0.015 µM |  |  |  |  | 0.0009 µM |  | 0.013 µM |
| COc1cc(C2=CC3CC(C2)CN(C)C3)cnc1Cl (stereo not given) |  | 1.43 µM |  |  |  |  | 0.0044 µM |  | 7.57 µM |
| Clc1ccncc1C1=CC2CNCC(C1)C2 (stereo not given) | 12.8% | 0.128 µM | 105% | 46% | 2 µM | 0.377 µM | 0.003 µM | > 10 µM | 0.033 µM |
| COc1cncc(C2=CC3CC(C2)CN(C)C3)c1 (stereo not given) | 15% | 0.596 µM | 27% | 19% | 2.66 µM | 3.64 µM | 0.0006 µM | 5.13 µM | 0.605 µM |
| N#Cc1cncc(C2=C[C@@H]3CNC[C@H](C2)C3)c1 | 89% | 0.017 µM | 144% | 92% | 0.107 µM | 0.447 µM | 0.0003 µM | 0.343 µM | 0.079 µM |
| Fc1cncc(C2=C[C@H]3CNC[C@@H](C2)C3)c1 | 119% | 0.0083 µM | 140% | 100% | 0.029 µM | 0.155 µM | 0.0002 µM | 0.05 µM | 0.0033 µM |
| Clc1ccc(C2=CC3CNCC(C2)C3)nn1 (stereo not given) | 160% | 0.073 µM | 135% | 118% | 0.08 µM | 0.149 µM | 0.0004 µM | 0.595 µM | 0.077 µM |
| COc1ccc(Oc2cncc(C3=CC4CNCC(C3)C4)c2)cc1 (stereo not given) |  | 0.027 µM |  |  |  |  | 0.0014 µM |  | 0.023 µM |
| CN1CC2C=C(c3cnccc3Cl)CC(C2)C1 (stereo not given) |  | 7.23 µM |  |  |  |  | 1.16 µM |  | 1.42 µM |
| Fc1ccc(Oc2cncc(C3=CC4CNCC(C3)C4)c2)cc1 (stereo not given) |  | 0.031 µM |  |  |  |  | 0.0006 µM |  | 0.0072 µM |
| Clc1ccc(C2=CC3CNCC(C2)C3)cn1 (stereo not given) | 152% | 0.0062 µM | 141% | 98% | 0.054 µM | 0.016 µM | 0.0004 µM | 0.035 µM | 0.039 µM |
| C1=C(c2cncc(OCc3ccccc3)c2)CC2CNCC1C2 (stereo not given) |  | 0.044 µM |  |  |  |  | 0.0007 µM |  | 0.0439 µM |
| COc1ccccc1Oc1cncc(C2=CC3CNCC(C2)C3)c1 (stereo not given) |  | 0.056 µM |  |  |  |  | 0.001 µM |  | 0.03 µM |
| CNCC/C=C/c1cccnc1 [RIVANICLINE] |  | 5.4 µM |  |  |  |  | 0.026 µM |  | 8 µM |
| Cc1ccc(C2=CC3CNCC(C2)C3)cn1 (stereo not given) | 112% | 0.025 µM | 149% | 107% | 0.075 µM | 0.093 µM | 0.0003 µM | 0.079 µM | 0.08 µM |
